FGF22 binding: FGF22 (human) thermal shift binding | Q9HCT0 | recombinant FGF22 thermal shift, SYPRO orange fluorescence; percent of sucrose octasulfate shift, DMSO zero | activity (Tm shift, normalised), % at 9.99 µM | hit rate 1.5% among 340,000 | AID 651658;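 active = mean Tm shift, scaled 0 neutral to 100 positive control, at about 1.3% or above, every replicate too, limit read from the data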
Target sequence (Q9HCT0 whole entry, looked up): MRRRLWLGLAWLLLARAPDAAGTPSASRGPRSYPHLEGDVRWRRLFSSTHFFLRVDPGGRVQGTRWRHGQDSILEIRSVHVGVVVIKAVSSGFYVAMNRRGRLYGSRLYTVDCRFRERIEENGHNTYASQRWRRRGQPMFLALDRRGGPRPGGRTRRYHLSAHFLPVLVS
NR2E3 ag-1: NR2E3 (human) agonism; Q9Y5X4; inhibition of corepressor binding, % at 4.78 µM; GST-NR2E3/biotin-RetCOR TR-FRET, 1536-well; hit rate 0.12% among 320,000;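 active = percent inhibition above the cutoff of mean plus 3 SD of all tested compounds, set per screening campaign, cut at about 20% in these data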;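 note: 0% = DMSO wells and 100% = biotin wells as full block of FRET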
Target sequence (Q9Y5X4 whole entry, looked up): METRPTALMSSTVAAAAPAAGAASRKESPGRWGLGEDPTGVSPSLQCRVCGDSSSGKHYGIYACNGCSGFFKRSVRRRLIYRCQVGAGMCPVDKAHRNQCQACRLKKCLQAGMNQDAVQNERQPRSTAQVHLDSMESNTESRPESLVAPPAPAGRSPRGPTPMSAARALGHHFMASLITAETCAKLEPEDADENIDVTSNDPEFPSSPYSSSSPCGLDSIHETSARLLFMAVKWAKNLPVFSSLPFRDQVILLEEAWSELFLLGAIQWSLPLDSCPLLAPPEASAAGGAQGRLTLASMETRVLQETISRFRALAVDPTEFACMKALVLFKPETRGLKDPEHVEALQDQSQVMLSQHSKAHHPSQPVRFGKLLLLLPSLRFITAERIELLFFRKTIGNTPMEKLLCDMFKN
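Material – GST-tagged NR2E3 plus biotinylated RetCOR corepressor · Quantity – NR2E3 fusion 1.35 nM · Times – 5 h incubation at 4 °C · Medium – pH 7.5 Tris-based buffer · Technique – TR-FRET, Eu(K)-anti-GST donor, streptavidin-D2 acceptor, ex 340, em 617/671 nm · Benchmarks – high control biotin, low control 0.6% DMSO · Format – 1536-well plates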
697 NFkB inh: lowers PMA/ionomycin-induced NF-kB signal in 697 B cells | 697 B-cell NF-kB luciferase reporter, 16 h | inhibition, % at 4 µM | hit rate 0.33% among 330,000; in the data active = inhibition above about 35%
NR2E3 ag-2: human photoreceptor-specific nuclear receptor agonism; hit rate 0.35% among 360,000; Q9Y5X4; CHO-S Gal4-NCOR/VP16-NR2E3 two-hybrid, luciferase; AID 602229; inhibition of corepressor binding, % at 3.98 µM;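 active = inhibition above the mean of all tested compounds plus 3 SD, cut at about 70% in these data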;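 note: 0% = DMSO with NR2E3 transfected cells and 100% = cells lacking NR2E3 construct; higher means lower luciferase signal from less NR2E3 corepressor binding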
Jurkat NFkB inh: inhibitors of the PMA/ionomycin-induced NF-kB reporter in Jurkat cells; PMA/ionomycin-induced NF-kB luciferase reporter, luminescence; inhibition, % at 4 µM; hit rate 0.53% among 330,000; in the data active = inhibition above about 50%
miR-122 sensor: inhibitors of miR-122 in Huh7 cells. hit rate 0.3% among 340,000. AID 602342. activation (reporter increase), % at 12.5 µM. Huh7 miR-122 Renilla luciferase sensor, 48 h; neutral wells = 0, positive control = 100;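 active = mean replicate activation score at least 90 and every replicate individually at or above 90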;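 note: higher luciferase means less miR-122 activity so hits act as miR-122 inhibitors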
697 NFkB conf: lowers PMA/ionomycin-induced NF-kB signal in 697 B cells; shares compounds with 697 NFkB inh; hit rate 35% among 2,000; inhibition, % at 4 µM; 697 B-cell NF-kB luciferase, 16 h; in the data active = inhibition mostly above about 28%, no sharp cut-off; inactive = mostly below about 22%
Numbers without * were called inactive; i = inactive; / = no result given; [ ] = dose if it differs, or a comment. Most compounds without a hit are left out; they make up all but 2.2% or so of the library.

SMILES	FGF22 binding	NR2E3 ag-1	697 NFkB inh	NR2E3 ag-2	Jurkat NFkB inh	miR-122 sensor	697 NFkB conf
CC1=CC(C)(C)Nc2ccc(OC(=O)CN3C(=O)c4ccccc4C3=O)cc21	0	-3	59*	11	-2	/	39*
O=C(Nc1ccccc1O)c1ccc(NC(=O)C2CC2)cc1	1	0	-299	-84	-38	-7	-286
Cc1ccc(S(=O)(=O)Nc2cccc3c2O[C@H](CN(C)Cc2ccc(Cl)c(Cl)c2)[C@@H](C)CN([C@H](C)CO)C3=O)cc1	0	/	/	/	/	72[16.7 µM]	/
Cc1cc(C)n2nc(SCc3cccc(S(=O)(=O)N(C)C)c3)nc2n1	0	2	-24	13	-23	/	/
CCCN1C(=O)c2ccccc2NC1c1ccc(OC)cc1O (centres undefined)	/	1	-310	7	0	-12	-292
Cc1nn(C)c(Cl)c1/C=C/C(=O)O	0	3	-3	0	-15	-1	/
COC(=O)COc1cccc2c(=O)n(CC(=O)N3CCCCC3)ccc12	0	2	43*	-13	-6	/	6
O=c1c(-c2ccc(F)cc2)coc2cc(O)ccc12	1	2	-267	-128	-50	-4	-142
Cc1ccc(/C=C2\SC(=S)N(CCC(=O)Nc3cccnc3)C2=O)cc1	0	2	52*	-19	0	-3	27
Cc1ccc(NC(=S)Nc2ccc(S(=O)(=O)Nc3ncccn3)cc2)c(C)c1	0	-1	50*	-29	-1	-4	14
CC(=O)Nc1ccc(Nc2nnc(-c3ccc(C)c(S(N)(=O)=O)c3)c3ccccc23)cc1	0	-1	10	-31	-7	/	/
CCOc1cc(C)c(C(C)C)cc1S(=O)(=O)N1CCN(C)CC1	/	-2	5	-20	21	54	/
CCCc1c(NC(=O)Nc2ccc(Cl)cc2Cl)cnn1-c1ccccc1	0	-2	-379	-19	-69	-3	-242
CC(C)(C)CC(=O)Nc1cccc2c1CCCC2	/	-1	6	0	3	9	/
COc1ccccc1N1CCN(C(=O)CCc2ccccc2)CC1	0	0	-19	-8	-11	/	/
CN1[C@@H]2c3cccc(=O)n3C[C@@H]2[C@@H](CO)[C@@H]1C(=O)NCCc1ccccc1	0	/	/	/	/	-4[16.7 µM]	/
Cc1nc(/C=C/c2ccccc2)[nH]c(=O)c1-c1ccccc1	/	-2	-254	-282	6	/	-163
Cc1nn(C)c(C)c1CN(C)C(=O)c1cnn2c1NC(c1ccccc1)CC2C(F)(F)F (centres undefined)	/	3	39*	-7	14	-3	27
C=CCOc1ccccc1CN(C(=O)CCl)c1ccc2c(c1)OCO2	0	-2	42*	-13	-3	15	32*
C[C@@H]1CN([C@H](C)CO)S(=O)(=O)c2ccc(C3=CCCCC3)cc2O[C@@H]1CN(C)Cc1ccccn1	0	/	/	/	/	20[16.7 µM]	/
COc1cccc(Cn2nnc(C(=O)Nc3cc(Cl)ccc3OC)c2N)c1	0	1	41*	36	15	7	38*
COC(=O)c1ccccc1-c1c2ccc(=N)cc-2oc2cc(N)ccc12	-5	-1	35	-7	35	1	22
O=C(C[C@H]1CC[C@@H]2[C@H](COC[C@H](O)CN2C(=O)c2cnccn2)O1)NCc1ccc(F)cc1	0	/	/	/	/	0[16.7 µM]	/
CCOC(=O)N1CCN(C(=O)c2ccc(Cn3c(=S)[nH]c4cc(OCC)c(OCC)cc4c3=O)cc2)CC1	42	-1	37*	-5	21	1	-4
COc1ccc(-c2ccc(C(C)=O)cc2)cc1[C@H]1[C@H]2C=CC[C@@H](C)[C@@H]2C(=O)N1Cc1ccccc1	0	5	48*	1	31	12	49*
SMILES	FGF22 binding	NR2E3 ag-1	697 NFkB inh	NR2E3 ag-2	Jurkat NFkB inh	miR-122 sensor	697 NFkB conf
COc1ccc(-c2csc(Nc3cccc(C)n3)n2)cc1	0	0	-259	-168	-121	-1	-251
CCCNC(=O)Nc1ccc2c(c1)C(=O)N(C)C[C@@H](OC)[C@H](C)CN(C(=O)c1ccccc1F)[C@H](C)CO2	0	/	/	/	/	/	/
COc1ccc(-n2c(SCC(=O)O)nc3sc4c(c3c2=O)CCC4)cc1	0	4	-5	-5	-7	2	/
COCCn1c(-c2ccc(Cl)cc2Cl)nc2c(c(=O)c3ccccc3n2C)c1=O	0	0	41*	-10	25	/	14
Cn1c(=N)n(CC(=O)c2ccccc2)c2ccccc21	0	2	-287	-141	-37	8	-259
Cc1cc(C)c(C#N)c(SCCN2CCCCC2)n1	0	/	4	-20	-25	1	/
O=C(CCCN1C(=O)S/C(=C/C=C/c2ccccc2)C1=O)Nc1ccc(C(=O)O)cc1	0	1	49*	4	25	/	49*
O=C(O)CCC(=O)c1ccc2c(c1)CCCC2	1	2	35*	-16	7	0	-4
Cc1ccc(S(=O)(=O)Nc2ccc3c(c2)C(=O)N([C@H](C)CO)C[C@@H](C)[C@H](CN(C)C(=O)Nc2ccccc2)O3)cc1	0	/	/	/	/	5[16.7 µM]	/
CCOc1ccc2nc(NC(=O)c3ccco3)sc2c1	0	1	-327	-125	-112	-3	-288
CCc1nc2c(c(=O)c3ccccc3n2C)c(=O)n1CCc1ccc(OC)cc1	/	-4	i	/	-52	/	i
COc1ccccc1N1CCN(C(=O)c2cccc(C(=O)N3CCN(c4ccccc4OC)CC3)c2)CC1	0	1	2	-16	8	1	/
CC(=O)N(C)C[C@H]1Oc2cc(C3=CCCCC3)ccc2S(=O)(=O)N([C@H](C)CO)C[C@@H]1C	/	/	/	/	/	1[16.7 µM]	/
COc1cc(NC(=O)CSc2nc(C)c(C)c(C)n2)c(C)cc1[N+](=O)[O-]	0	-2	-14	23	5	-6	/
COc1ccc(S(=O)(=O)NNC(=O)c2sccc2-n2cccc2)cc1	0	4	4	-27	0	-1	/
Cc1ccc(-c2noc(-c3cccs3)n2)cc1	0	-2	-307	-115	-146	4	-240
COc1cccc(/C=C2\SC(=S)N(CCCC(=O)Nc3ccc(C(=O)O)cc3)C2=O)c1	0	0	53*	19	17	-26	61*
Cn1c(=NC(=O)c2ccco2)sc2ccccc21	0	2	-95	-109	-94	/	/
Cc1ccc(-n2c(-c3ccccc3)c[n+]3c2CCc2ccccc2-3)c(C)c1	0	2	49*	-16	33	/	28*
OCC1C2c3ccccc3C(c3ccccc32)C1CO (centres undefined)	0	7	-47	-1	-21	/	/
C[C@@H](NC(=O)C[C@@H]1C[C@H]2c3cc(NC(=O)C4CCOCC4)ccc3O[C@H]2[C@@H](CO)O1)c1ccccc1	0	/	/	/	/	4[16.7 µM]	/

Assay outcomes deposited in PubChem BioAssay by several laboratories.
